Measurements pooled from the literature.
Protocols differ between the studies behind these lines.
UGT1A6: UDP-glucuronosyltransferase 1A6 (UGT1A6, Homo sapiens, UniProt P19224)
CYP2B6: Cytochrome P450 2B6 (CYP2B6, Homo sapiens, UniProt P20813)

Cc1ccn2c(C(=O)N3CCN(CCn4cc(C5CC5)nn4)CC3)c(C)nc2c1  CC50 (HeLa; cell growth or viability, resazurin): > 100 µM
Oc1ccc(Cl)cc1C=NNc1nc(-c2ccc(F)cc2)cs1  haemolysis (haemolysis; human; 100 µM, 30 min, pH 7.4): 52.5%
CCN(CC)CCCC(C)Nc1ccnc2cc(Cl)ccc12 (stereo not drawn)  haemolysis (haemolysis; human; 10 mM, 45 min): 15.4%
CCOP(=O)(OCC)[C@@H]1C[C@H](n2cc(Cn3ccc(NC(C)=O)nc3=O)nn2)ON1C (racemic)  CC50 (HEL; cell growth or viability; 72 h): > 100 µM
CCc1ccc(-n2cc(CN3CCN(C(=O)c4c(C)nc5cc(C)ccn45)CC3)nn2)cc1  CC50 (HeLa; cell growth or viability, resazurin): > 100 µM
CCOP(=O)(OCC)[C@@H]1C[C@@H](n2cc(C(=O)OC)nn2)ON1C (relative stereo)  CC50 (HEL; cell growth or viability; 72 h): > 100 µM
Cc1nc2ccc(Cl)cn2c1C(=O)N1CCN(Cc2cn(-c3ccc(C(F)(F)F)cc3)nn2)CC1  CC50 (HeLa; cell growth or viability, resazurin): > 100 µM
COc1c(F)cccc1C=NNc1nc(-c2ccc(F)cc2)cs1  haemolysis (haemolysis; human; 100 µM, 30 min, pH 7.4): 36.6%
Cc1cc(C)cc(-n2cc(CN3CCN(C(=O)c4c(C)nc5ccc(Cl)cn45)CC3)nn2)c1  CC50 (HeLa; cell growth or viability, resazurin): > 100 µM
COc1ccc(S(=O)(=O)Nc2cc(OC)c(NC(=O)CCCl)cc2OC)cc1  IC50 (HeLa; cell growth or viability, XTT; 72 h): 16 µM
CCCc1cn(CCN2CCN(C(=O)c3c(C)nc4ccc(Cl)cn34)CC2)nn1  CC50 (HeLa; cell growth or viability, resazurin): > 100 µM
Fc1ccc(-c2csc(NN=Cc3ccccc3C(F)(F)F)n2)cc1  haemolysis (haemolysis; human; 100 µM, 30 min, pH 7.4): 45.7%
CCOP(=O)(OCC)[C@@H]1C[C@H](n2cc(-c3ccccc3)nn2)ON1C  CC50 (HeLa; cell growth or viability; 72 h): > 250 µM
OC(Cn1cncn1)(Cn1cncn1)c1ccc(F)cc1F  haemolysis (haemolysis; human; 1 µg/mL, 1 h): 3.39%
CCCc1cn(CCN2CCN(C(=O)c3c(C)nc4cc(C)ccn34)CC2)nn1  CC50 (HeLa; cell growth or viability, resazurin): > 100 µM
Fc1ccc(-c2csc(NN=Cc3cccs3)n2)cc1  haemolysis (haemolysis; human; 50 µM, 30 min, pH 7.4): 32.4%
CC(=O)c1cc(C(=O)N[C@@H](C)Cn2ccc(-c3ccc(C#N)c(Cl)c3)n2)[nH]n1  IC50 (UGT1A6; enzyme activity, inhibitor; human, liver microsomes): > 50 µM
Fc1ccc(-c2csc(NN=Cc3ccc(C(F)(F)F)cc3)n2)cc1  haemolysis (haemolysis; human; 100 µM, 30 min, pH 7.4): 41%
C[C@H](O)c1cc(C(=O)N[C@@H](C)Cn2ccc(-c3ccc(C#N)c(Cl)c3)n2)n[nH]1  IC50 (UGT1A6; enzyme activity, inhibitor; human, liver microsomes): > 100 µM
CCc1ccc(-n2cc(CN3CCN(C(=O)c4c(C)nc5ccc(Cl)cn45)CC3)nn2)cc1  CC50 (HeLa; cell growth or viability, resazurin): 58.1 µM
CCOP(=O)(OCC)[C@@H]1C[C@@H](n2cc(Cn3cc(C)c(=O)[nH]c3=O)nn2)ON1C (racemic)  CC50 (HeLa; cell growth or viability; 72 h): > 250 µM
C=CC(=O)N(C)CCOc1c(N)ncnc1-c1cc(F)cc(NC(=O)c2ccc(C3CC3)cc2F)c1C  Km (CYP2B6; enzyme activity, substrate; 10 min, pH 7.4): 1.3 µM
CCOP(=O)(OCC)[C@@H]1C[C@H](n2cc(Cn3ccc(=O)[nH]c3=O)nn2)ON1C (racemic)  CC50 (HeLa; cell growth or viability; 72 h): > 250 µM
Cc1cccc(F)c1N1CCC(N2Cc3cn(CC(C)(F)F)nc3N(Cc3ccccc3C(F)(F)F)C2=O)CC1  IC50 (CYP2B6; enzyme activity, inhibitor; human, liver microsomes): > 10 µM
Fc1ccc(-c2csc(NN=Cc3cccc(C(F)(F)F)c3)n2)cc1  haemolysis (haemolysis; human; 50 µM, 30 min, pH 7.4): 30.7%
CCCCCCCCCCCCCCCCOP(=O)([O-])OCC[N+](C)(C)C  IC50 (HeLa; cell growth or viability, XTT; 72 h): 6.5 µM
CCOc1ccccc1C=NNc1nc(-c2ccc(F)cc2)cs1  haemolysis (haemolysis; human; 10 µM, 30 min, pH 7.4): 0%
C[C@@H]1[C@H](O)[C@@H](C)/C=C/C=C/C=C/C=C/C=C/C=C/C=C/[C@H](O[C@@H]2O[C@H](C)[C@@H](O)[C@H](N)[C@@H]2O)C[C@@H]2O[C@](O)(C[C@@H](O)C[C@@H](O)[C@H](O)CC[C@@H](O)C[C@@H](O)CC(=O)O[C@H]1C)C[C@H](O)[C@H]2C(=O)O  haemolysis (haemolysis; human; 4 µg/mL, 1 h): 93.2%
CC(=NNc1nc(-c2ccc(F)cc2)cs1)c1cccc(Br)c1  haemolysis (haemolysis; human; 10 µM, 30 min, pH 7.4): 0%
COc1cccc(-n2cc(CN3CCN(C(=O)c4c(C)nc5cc(C)ccn45)CC3)nn2)c1  CC50 (HeLa; cell growth or viability, resazurin): > 100 µM
